Measured values: ChEMBL document CHEMBL1137600, “From docking false-positive to active anti-HIV agent” (J Med Chem, 2007)
Active and inactive are the calls of the source. The rule behind the calls is not given here.

Assays:
[1] = tested on: Human immunodeficiency virus 1; assay: Antiviral activity against HIV1 3B in human MT2 cells by MTT assay; format: functional, organism-based; conditions: for EC50: Human immunodeficiency virus 1, 3B
Procedure, shortened: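 HIV-1 IIIB infection of human MT-2 T-cells; MTT colorimetric read-out of cell protection. Antiviral curves were run in triplicate at each concentration.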

MT2 = assay: Cytotoxicity against human MT2 cells by MTT assay; format: functional
Procedure, shortened: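 Human MT-2 cells, MTT colorimetric read-out. CC50 is the concentration giving 50% inhibition of MT-2 cell growth.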

| SMILES | Activity [1] | CC50 (MT2) [µM] | EC50 [1] [nM] |
| --- | --- | --- | --- |
| Clc1ccc(Nc2nnc(Cc3ccccc3)o2)cc1 | inactive | 31 | – |
| FC(F)(F)c1cc(Nc2nnc(Cc3c(Cl)cccc3Cl)o2)ccc1Cl | inactive | 9 | – |
| c1ccc(Cc2nnc(Nc3ccccc3)o2)cc1 | inactive | > 100 | – |
| Clc1ccc(Nc2nnc(Cc3cccc(Cl)c3)o2)cc1 | – | 32 | > 10000 |
| COc1cc(Nc2nnc(Cc3c(Cl)cccc3Cl)o2)c(Cl)cc1Cl | inactive | 9 | – |
| Cc1ccnc2c1NC(=O)c1cccnc1N2C1CC1 [NEVIRAPINE] | – | > 10 | – |
| COc1ccc(Cc2nnc(Nc3ccc(C)cc3)o2)cc1OC | inactive | 61 | – |
| Cc1cc(C)cc(Cc2nnc(Nc3ccc(Cl)cc3)o2)c1 | inactive | > 100 | – |
| Cc1cc(Nc2nnc(Cc3c(Cl)cccc3Cl)o2)ccc1Cl | – | > 100 | 1300 |
| Clc1ccc(Nc2nnc(Cc3c(Cl)cccc3Cl)o2)cc1 | – | 20 | 820 |
| Clc1ccc(Nc2nnc(Cc3c(Cl)cccc3Cl)o2)cc1Cl | – | > 100 | 310 |
| Clc1ccc(Cc2nnc(Nc3ccc(Cl)cc3)o2)cc1 | inactive | > 100 | – |
| O=C1Nc2ccc(Cl)cc2C(C#CC2CC2)(C(F)(F)F)O1 (single isomer, unassigned) [EFAVIRENZ] | – | 3 | – |
| Cc1cn([C@H]2C=C[C@@H](CO)O2)c(=O)[nH]c1=O [STAVUDINE] | – | > 100 | 1600 |
